Screening results deposited in PubChem BioAssay by several laboratories.
Hits are enriched below; roughly 2.8% of the tested compounds scored in any of these assays.
Rad51 HR inh = human RAD51 strand exchange inhibitors, primary screen, biochemical, fluorescence | AID 1385, 2008 | 0.085% of 200,000 active | inhibition, % at 10 µM | hRad51 DNA strand exchange, fluorescence dequenching | DNA repair protein RAD51 homolog 1 (Homo sapiens), Q06609;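 active = inhibition above 40% at the single screening dose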;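 note: 0% = DMSO control wells and 100% = blanks with heterologous ssDNA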
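Test system – preformed human Rad51 ssDNA filaments · Reagent – Donor/quencher-labelled 47-bp dsDNA substrate · Incubation – 37 °C 15-min filament assembly, 30-min compound preincubation, 15-min exchange · Signal – FRET fluorescence dequenching, excitation 485 nm, emission 520 nm · Read-out – percent inhibition from fluorescence, normalised to plate control and blank means · Benchmarks – plate control and blank wells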
NPY1 pot ag = NPY-Y1 receptor potentiators or agonists, primary screen, cell-based; Neuropeptide Y receptor type 1 (Homo sapiens), P25929; NPY-Y1 expressing cells, potentiator/agonist activation; activation, % at 3.6 µM; 0.37% of 220,000 active; AID 1304, 2008; in the data active = activation above about 33%, passing the limit was not always enough;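 note: cells stimulated with NPY at EC10 then isoproterenol at EC100; 0% = low agonist plus stimulus and 100% = saturating agonist plus stimulus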
Measles CPE = compounds protecting cells from measles virus cytopathic effect, primary screen, measles RdRp inhibitor project, single point, MLSMR library, absorbance. Measles virus-infected cells, CPE protection. protection (pct of control), % at 4 µM. 1.5% of 140,000 active; in the data active = protection mostly above about 24%, no sharp cut-off; inactive = mostly below about 26%
NPY-Y2 antag = NPY-Y2 receptor antagonists, primary screen, cell-based. NPY-Y2 expressing cells, antagonist mode. 0.99% of 140,000 active. AID 793, 2007. Neuropeptide Y receptor type 2 (Homo sapiens), P49146. inhibition, % at 2.7 µM;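 note: 0% = vehicle with agonist challenge and 100% = reference antagonist with challenge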
Target sequence (P49146 whole entry, looked up): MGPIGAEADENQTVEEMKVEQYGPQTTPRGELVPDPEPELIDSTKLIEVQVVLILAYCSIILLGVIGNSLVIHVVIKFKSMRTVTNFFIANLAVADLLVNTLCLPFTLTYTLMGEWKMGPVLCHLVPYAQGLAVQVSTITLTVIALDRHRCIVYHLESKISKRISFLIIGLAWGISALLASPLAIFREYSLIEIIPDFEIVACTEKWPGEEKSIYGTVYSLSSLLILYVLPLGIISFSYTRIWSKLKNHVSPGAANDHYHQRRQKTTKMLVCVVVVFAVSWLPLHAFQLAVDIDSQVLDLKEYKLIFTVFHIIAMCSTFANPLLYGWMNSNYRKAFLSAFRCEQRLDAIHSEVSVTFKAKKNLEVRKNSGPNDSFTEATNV
NPY-Y1 antag = NPY-Y1 receptor antagonists, primary screen, cell-based. HEK293-CNG Y1 cells, membrane potential fluorescence; NPY at EC95, then isoproterenol. inhibition, % at 3.6 µM. 1% of 200,000 active;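 active = inhibition above the campaign mean inhibition of all tested compounds plus 3 SD, cut at about 20% in these data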;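 note: 0% = DMSO wells given NPY plus isoproterenol and 100% = isoproterenol alone without NPY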
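Assay system: HEK293 Y1/CNG channel cell line; Doses: single compound dose of 3.6 µM, 0.4% DMSO; Timing: dye 3 h, compound 60 min room temperature, stimulation 45 min; Technique: Membrane-potential fluorescent dye readout; Measure: % inhibition of NPY effect.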
NPY-Y2 PAM-ag = NPY-Y2 potentiators or agonists, primary screen, cell-based. 0.45% of 220,000 active. activation, % at 3.6 µM. cells expressing NPY-Y2, potentiator/agonist read-out; in the data active = activation above about 27%;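 note: cells stimulated with NPY near EC25 plus isoproterenol at EC100; 0% = vehicle plus submaximal agonist and 100% = vehicle plus saturating agonist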
NPY1 antag conf = NPY-Y1 receptor antagonists, retest of hits, confirmation, HEK293-CNG cells, membrane potential fluorescence, triplicate; cAMP; NPY challenge against isoproterenol-raised cAMP; AID 1254, 2008; shares compounds with NPY-Y1 antag; inhibition, % at 3.6 µM; 21% of 1,200 active; in the data active = inhibition above about 20%;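 note: 0% = vehicle with agonist plus stimulus and 100% = stimulus alone without agonist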
NPY2 antag ctr = NPY-Y2 receptor antagonists, selectivity check, confirmation, counter-screen for NPY-Y1 antagonist project, HEK293-CNG cells, membrane potential fluorescence, triplicate; shares compounds with NPY-Y1 antag; antagonism; cells given NPY, then isoproterenol; inhibition, % at 3.6 µM; 28% of 1,200 active;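 note: 0% = DMSO with agonist challenge and 100% = reference antagonist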
The depositor's hits bear a star; . = not tested or not shown. Cut-off read from the data, not from the text of the source, unless noted: active = inhibition above about 17%; inactive = the rest.

SMILES	Rad51 HR inh	NPY1 pot ag	Measles CPE	NPY-Y2 antag	NPY-Y1 antag	NPY-Y2 PAM-ag	NPY1 antag conf	NPY2 antag ctr
CCc1noc(C)c1C(=O)Nc1nc(-c2cc(C)ccc2C)c(C)s1	-2	4	8	1	-2	-15	.	.
COc1ccccc1-c1cc(C(F)(F)F)nc(S(=O)(=O)CCCC(=O)N2CCCCC2C)n1 (centres undefined)	8	-68	3	0	25*	-15	14	44*
CCOC(=O)C1(Cc2ccccc2)CCN(Cc2cc(OC)c3c(c2)OCO3)CC1	-8	-1	.	.	25*	-8	7	10
COc1cc(-c2nnc(COc3ccc4ccccc4c3)o2)cc(OC)c1OC	.	-8	26	9	23*	10	17	14
COc1cccc(NC2=C(Cl)C(=O)OC2OC(=O)c2ccco2)c1 (centres undefined)	-3	15	.	.	4	17	.	.
C(=N\n1cnnc1)/C1CCCCC1	3	25	3	0	9	-17	.	.
COc1cccc(CN(C(=O)Cc2c[nH]c3ccccc23)C(C(=O)NC2CCCCC2)c2ccc(C)o2)c1 (centres undefined)	8	-20	3	16	23*	-1	13	14
O=C(c1cnc2c(c1)COc1ccc(Cl)cc1-2)c1ccccc1O	3	-48	15	4	22*	-16	10	13
CCCCNC(=O)c1sc2nc(C)cc(COC)c2c1-n1cccc1	.	-44	10	9	21*	-22	20	12
CCCOc1ccc(Cn2c(=O)oc3ccc(C)cc32)cc1OC	6	-42	11	4	32*	-29	6	8
NNC(=O)c1cccc(S(=O)(=O)Nc2cccc(C(F)(F)F)c2)c1	12	20	.	.	.	2	.	.
CC1CCN(C(=O)C2CCN(S(=O)(=O)c3cccc4nsnc34)CC2)CC1	8	-4	.	.	-1	3	.	.
NC(=O)COC(=O)CC1CC2CCC1C2 (centres undefined)	11	0	.	.	8	-2	.	.
CCN(CC(=O)Nc1ccccc1OC)C(=O)COc1ccc2ccccc2c1	5	-39	6	15	24*	-16	17	7
CN1CCN(CCCNC(=S)Nc2ccc(F)c(Cl)c2)CC1	0	-5	.	.	0	-7	.	.
Fc1ccccc1C1c2[nH]c3ccccc3c2CCN1Cc1cccn1-c1ncccn1 (centres undefined)	-2	-21	.	.	29*	-49	8	14
Cc1nc(C(=O)NNC(=O)c2ccc(Cl)cc2)c(C(F)(F)F)o1	-6	-3	.	.	.	6	.	.
Cc1ccc(-n2c(-c3ccccc3)c[n+]3c2CCc2ccccc2-3)c(C)c1	16	-24	.	.	58*	9	32*	15
Cc1nc(Nc2cccc(O)c2)c2c3c(sc2n1)CCC3	-13	-2	.	.	.	2	.	.
Cc1c(N2C(=O)CSC2=S)c(=O)n(-c2ccccc2)n1C	27	2	.	.	26*	0	0	2
Cc1ccc(C)c(C(=O)CN2C3=NCCCN3c3ccccc32)c1	-10	-5	5	8	26*	-2	11	12
CCOC(=O)N1CCN(C(=O)CN(Cc2ccc(Cl)cc2)S(=O)(=O)c2ccc(C)cc2)CC1	0	5	24	1	2	9	.	.
Cc1ccc(NC(=O)CS(=O)CC(=O)N(C(C)C(=O)NC2CCCCC2)C(C)(C)C)cc1 (centres undefined)	3	14	.	.	-3	11	.	.
Cc1cc(C)c(S(=O)(=O)Nc2ccc3c4c(cccc24)CC3)c(C)c1	-10	-64	3	8	23*	-51	9	37*
